From ChEMBL document CHEMBL3769383, “Cefsulodin Inspired Potent and Selective Inhibitors of mPTPB, a Virulent Phosphatase from Mycobacterium tuberculosis” (ACS Med Chem Lett, 2015) come the findings set out here.

Broadly, the IC50 is the point on the concentration scale where inhibition reaches its midpoint. A lower IC50 goes with inhibition by little substance. A word on the Ki: it is the equilibrium dissociation constant of an inhibitor or competing ligand from its target. A low value points to tighter binding.

Experiment [1] can be described thus: Inhibition of Mycobacterium tuberculosis PTPB expressed in Escherichia coli BL21/DE3 cells using pNPP as substrate after 5 mins by spectrophotometry.
A short description of experiment [2]: Reversible competitive inhibition of Mycobacterium tuberculosis PTPB expressed in Escherichia coli BL21/DE3 cells using pNPP as substrate after 5 mins.
Experiment [3] has as its system BL21-DE3. Description: Potency index, ratio of SPAA IC50 to compound IC50 for Mycobacterium tuberculosis PTPB expressed in Escherichia coli BL21/DE3 cells.
Experiment [4] has as its system BL21-DE3. Description: Inhibition of Mycobacterium tuberculosis PTPB expressed in Escherichia coli BL21/DE3 cells using pNPP as substrate at 200 uM after 5 mins by spectrophotometry. The gist of the method: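 Single-point screen: the test compound is present at 200 μM in the assay (a compound concentration, not a substrate level). The read-out is phosphatase-catalysed hydrolysis of para-nitrophenyl phosphate.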

A short description of experiment [5]: Inhibition of Mycobacterium tuberculosis PTPB.

Structures are written as SMILES. Activity calls are given as the source filed them. The calls are words filed in the database; no cut-off is given here.

For `NC(=O)C(c1ccccc1)S(=O)(=O)O` (configuration not stated), the IC50 in experiment [1] is 180000 nM. Further, the Ki in experiment [2] was determined as 73400 nM.
On to `O=C(NC1CC1)C(c1ccccc1)S(=O)(=O)O` (racemic), for which the Ratio IC50 with BL21-DE3 [3] came out at 32. Besides, in experiment [1], the IC50 is 5600 nM.
In the same order, the values of `O=C(Nc1ccccc1)C(c1ccccc1)S(=O)(=O)O` (racemic) are 180 and 1000 nM.
For the compound `O=C(C(c1ccccc1)S(=O)(=O)O)N1CCCCC1` (racemic), in the experiment on BL21-DE3 [3], the Ratio IC50 turned out to be 180. The same compound showed an IC50 in experiment [1] of 950 nM.
Take `NC(=O)c1ccncc1`: the inhibition result in the experiment on BL21-DE3 [4] is “inactive”.
Same read-out and setting: as for `CC(=O)OCC1=C(C(=O)O)N2C(=O)[C@@H](N)[C@H]2SC1`, the entry is “inactive”.
Compound `O=C(Nc1cccc2ccccc12)C(c1ccccc1)S(=O)(=O)O` (racemic) returned an IC50 in experiment [1] of 720 nM.
Still for that read-out and setting: next, `O=C(Nc1ccc(-c2ccccc2)cc1)C(c1ccccc1)S(=O)(=O)O` (racemic): 196 nM; `O=C(C(c1ccccc1)S(=O)(=O)O)N1CCC(Cc2ccccc2)CC1` (racemic): 40 nM.
In experiment [1], `O=C(NCCc1ccc(Cl)cc1Cl)C(c1ccccc1)S(=O)(=O)O` (racemic) displayed an IC50 of 290 nM. This IC50 is about 7.2-fold higher than that of the compound before.
With `CCCNC(=O)C(c1ccccc1)S(=O)(=O)O` (racemic), the Ratio IC50 in the experiment with BL21-DE3 [3] was 11. In experiment [1], the IC50 amounted to 16000 nM.
`NC(=O)c1cc[n+](CC2=C(C(=O)O)N3C(=O)[C@@H](NC(=O)[C@@H](c4ccccc4)S(=O)(=O)[O-])[C@H]3SC2)cc1` [CEFSULODIN SODIUM]: the IC50 in experiment [5] came to 16000 nM.
